{"source": "ChEMBL document CHEMBL4041494", "about": "“Simple synthesis of endophenazine G and other phenazines and their evaluation as anti-methicillin-resistant Staphylococcus aureus agents” (Eur J Med Chem, 2017)", "key": {"Staphylococcus aureus [1]": {"tested_on": "Staphylococcus aureus", "assay": "Antibacterial activity against methicillin-resistant Staphylococcus aureus after 24 hrs by broth microdilution assay"}, "Staphylococcus aureus [2]": {"tested_on": "Staphylococcus aureus", "assay": "Antibacterial activity against methicillin-resistant Staphylococcus aureus LAC JE2 after 24 hrs by broth microdilution assay", "type": "functional", "conditions": "LAC JE2, 24 h", "procedure,_shortened": "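Broth microdilution per ASM Clinical Microbiology Procedures Handbook (3rd ed.). Compound stock at pH 7, serial 2-fold dilutions in cation-adjusted Mueller Hinton II broth with 5% DMSO. Inoculum from direct colony suspension at 0.5 McFarland, 10 ul per well. Static incubation at 37°C for 24 h. MIC is the lowest concentration with no visible growth. Vancomycin positive control, medium-only negative control.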"}, "HaCaT": {"tested_on": "HaCaT", "assay": "Cytotoxicity against human HaCaT cells assessed as reduction in cell viability by CellTiter blue assay", "type": "cell-based", "procedure,_shortened": "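HaCaT keratinocytes. Compound dissolved in 2:3 NaOH (0.01 M)/DMSO, diluted in DMEM with 10% FBS and 1% penicillin-streptomycin to 4 mM top concentration (3% DMSO), then serially diluted in DMEM. Viability read by CellTiter-Blue, following resazurin absorbance change on a spectrophotometer. Absorbance plotted against concentration and IC50 calculated.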"}, "Staphylococcus aureus [3]": {"tested_on": "Staphylococcus aureus", "assay": "Induction of membrane disruption in methicillin-resistant Staphylococcus aureus LAC JE2 at 1 to 10 times MIC measured at 15 mins interval for 4 hrs by propidium iodide staining based fluorescence assay", "type": "functional", "procedure,_shortened": "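S. aureus JE2 resuspended in PBS to OD600 1.0 and treated with 1X, 2X or 10X MIC. Propidium iodide fluorescence (RFU) read in a plate reader every 15 min for 4 h.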"}, "Staphylococcus aureus [4]": {"tested_on": "Staphylococcus aureus", "assay": "Induction of membrane disruption in methicillin-resistant Staphylococcus aureus LAC JE2 at 1 to 10 times MIC by propidium iodide staining based confocal microscopic method", "type": "functional"}, "Equus caballus": {"species_on_record": "Equus caballus", "assay": "Induction of equine heart cytochrome-c reduction at 25 to 100 uM measured for 900 sec at 30 sec time interval in presence of NADPH by photospectrometric method", "type": "functional", "procedure,_shortened": "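Compound stock 10 mM in 95% DMSO/5% 0.1 M NaOH, diluted in DPBS to 200 μM and serially diluted, keeping 5% DMSO/NaOH. NADPH 100 μM, then cytochrome c 20 μM added. Absorbance at 550 nm read, with 700 nm as baseline correction. Controls: cyt-c alone, cyt-c plus NADPH, and buffer alone.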"}, "[5]": {"assay": "Induction of ROS generation at 0.11 to 0.55 mM measured for 500 sec at 30 sec time interval in presence of NADPH by ABDA staining based photospectrometric method", "procedure,_shortened": "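Compound 10 mM in 95% DMSO/5% 0.1 M NaOH, serially diluted keeping 5% DMSO/NaOH in DPBS. NADPH 100 μM and ABDA 5 μM final added. Superoxide followed as ABDA decay at 479 nm. Triplicate per concentration. Controls: ABDA alone in buffer, and buffer alone.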"}, "[6]": {"assay": "Induction of ROS generation by HPF staining based flow cytometry"}, "Staphylococcus aureus [7]": {"tested_on": "Staphylococcus aureus", "assay": "Bacteriostatic activity against methicillin-resistant Staphylococcus aureus LAC JE2 at 10 times MIC by serial dilution method", "type": "functional", "procedure,_shortened": "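Overnight culture diluted 1:1000 into fresh CAMHB and grown 2 h at 37°C with agitation. 1-ml aliquots then treated with 10X MIC of compound. Samples taken every 2 h, and viability counted by serial dilution and plating on tryptic soy agar.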"}}, "note": "Calls of active or inactive are those of the source. The rule behind the calls is not given here."}
{"smiles": "O=C(O)c1cccc2nc3ccccc3nc12", "note": "[PHENAZINE-1-CARBOXYLIC ACID]", "values": [{"measurement": "MIC", "setting": "Staphylococcus aureus [1]", "result": 64, "unit": "µg/mL"}]}
{"smiles": "O=C(O)c1cccc2nc3c(Br)cccc3nc12", "values": [{"measurement": "MIC", "setting": "Staphylococcus aureus [2]", "result": 128, "unit": "µg/mL"}]}
{"smiles": "NC(=O)c1cccc2nc3cccc(F)c3nc12", "values": [{"measurement": "MIC", "setting": "Staphylococcus aureus [2]", "result": "> 128", "unit": "µg/mL"}]}
{"smiles": "CC(C)(O)/C=C/c1cccc2nc3c(C(=O)O)cccc3nc12", "values": [{"measurement": "MIC", "setting": "Staphylococcus aureus [2]", "result": 128, "unit": "µg/mL"}]}
{"smiles": "COC(=O)c1cccc2nc3c(/C=C/C(C)(C)O)cccc3nc12", "values": [{"measurement": "MIC", "setting": "Staphylococcus aureus [2]", "result": 128, "unit": "µg/mL"}]}
{"smiles": "CS(=O)(=O)NC(=O)c1cccc2nc3cccc(Br)c3nc12", "values": [{"measurement": "MIC", "setting": "Staphylococcus aureus [2]", "result": 4, "unit": "µg/mL"}, {"measurement": "IC50", "setting": "HaCaT", "result": 118, "unit": "µM"}]}
{"smiles": "NC(=O)c1cccc2nc3ccccc3nc12", "values": [{"measurement": "MIC", "setting": "Staphylococcus aureus [1]", "result": 64, "unit": "µg/mL"}]}
{"smiles": "CN(C)C(=O)c1cccc2nc3cccc(Br)c3nc12", "values": [{"measurement": "MIC", "setting": "Staphylococcus aureus [2]", "result": "> 128", "unit": "µg/mL"}]}
{"smiles": "O=C(O)c1cccc2nc3cccc(Cl)c3nc12", "values": [{"measurement": "MIC", "setting": "Staphylococcus aureus [2]", "result": 16, "unit": "µg/mL"}]}
{"smiles": "CC(C)(O)/C=C/c1cccc2nc3cccc(C#N)c3nc12", "values": [{"measurement": "MIC", "setting": "Staphylococcus aureus [2]", "result": 128, "unit": "µg/mL"}]}
{"smiles": "COC(=O)c1cccc2nc3cccc(/C=C/C(C)(C)O)c3nc12", "values": [{"measurement": "MIC", "setting": "Staphylococcus aureus [2]", "result": 128, "unit": "µg/mL"}]}
{"smiles": "CC(C)(O)CCc1cccc2nc3cccc(C(=O)O)c3nc12", "values": [{"measurement": "MIC", "setting": "Staphylococcus aureus [2]", "result": 64, "unit": "µg/mL"}]}
{"smiles": "COC(=O)c1cccc2nc3c(Br)cccc3nc12", "values": [{"measurement": "MIC", "setting": "Staphylococcus aureus [2]", "result": "> 128", "unit": "µg/mL"}]}
{"smiles": "CS(=O)(=O)NC(=O)c1cccc2nc3cccc(Cl)c3nc12", "values": [{"measurement": "MIC", "setting": "Staphylococcus aureus [2]", "result": 2, "unit": "µg/mL"}, {"measurement": "Activity", "setting": "Staphylococcus aureus [3]", "result": "inactive"}, {"measurement": "Activity", "setting": "Staphylococcus aureus [4]", "result": "inactive"}, {"measurement": "Activity", "setting": "Equus caballus", "result": "Active"}, {"measurement": "Activity", "setting": "[5]", "result": "inactive"}, {"measurement": "Activity", "setting": "[6]", "result": "inactive"}, {"measurement": "Activity", "setting": "Staphylococcus aureus [7]", "result": "Active"}, {"measurement": "IC50", "setting": "HaCaT", "result": 193, "unit": "µM"}]}
{"smiles": "O=C(O)c1cccc2nc3cccc(Br)c3nc12", "values": [{"measurement": "MIC", "setting": "Staphylococcus aureus [2]", "result": 32, "unit": "µg/mL"}, {"measurement": "IC50", "setting": "HaCaT", "result": 345, "unit": "µM"}]}
{"smiles": "COC(=O)c1cccc2nc3cccc(Br)c3nc12", "values": [{"measurement": "MIC", "setting": "Staphylococcus aureus [2]", "result": 128, "unit": "µg/mL"}]}
{"smiles": "CN(C)C(=O)c1cccc2nc3c(/C=C/C(C)(C)O)cccc3nc12", "values": [{"measurement": "MIC", "setting": "Staphylococcus aureus [2]", "result": "> 128", "unit": "µg/mL"}, {"measurement": "Activity", "setting": "Equus caballus", "result": "Active"}]}
{"smiles": "CC(C)(O)/C=C/c1cccc2nc3cccc(C(=O)O)c3nc12", "values": [{"measurement": "MIC", "setting": "Staphylococcus aureus [2]", "result": 32, "unit": "µg/mL"}, {"measurement": "Activity", "setting": "Staphylococcus aureus [3]", "result": "inactive"}, {"measurement": "Activity", "setting": "Staphylococcus aureus [4]", "result": "inactive"}, {"measurement": "Activity", "setting": "Equus caballus", "result": "Active"}, {"measurement": "Activity", "setting": "[5]", "result": "inactive"}, {"measurement": "Activity", "setting": "[6]", "result": "inactive"}, {"measurement": "Activity", "setting": "Staphylococcus aureus [7]", "result": "Active"}, {"measurement": "IC50", "setting": "HaCaT", "result": 306, "unit": "µM"}]}
{"smiles": "CN(C)C(=O)c1cccc2nc3cccc(/C=C/C(C)(C)O)c3nc12", "values": [{"measurement": "MIC", "setting": "Staphylococcus aureus [2]", "result": "> 128", "unit": "µg/mL"}]}
{"smiles": "COC(=O)c1cccc2nc3ccccc3nc12", "values": [{"measurement": "MIC", "setting": "Staphylococcus aureus [1]", "result": 128, "unit": "µg/mL"}]}
{"smiles": "O=C(O)c1cccc2nc3cc(Br)ccc3nc12", "values": [{"measurement": "MIC", "setting": "Staphylococcus aureus [2]", "result": 64, "unit": "µg/mL"}]}
{"smiles": "COC(=O)c1cccc2nc3cccc(C)c3nc12", "values": [{"measurement": "MIC", "setting": "Staphylococcus aureus [2]", "result": 64, "unit": "µg/mL"}]}
{"smiles": "Cc1cccc2nc3cccc(C(=O)O)c3nc12", "values": [{"measurement": "MIC", "setting": "Staphylococcus aureus [2]", "result": 32, "unit": "µg/mL"}]}
{"smiles": "O=C(O)c1cccc2nc3cccc(F)c3nc12", "values": [{"measurement": "MIC", "setting": "Staphylococcus aureus [2]", "result": 64, "unit": "µg/mL"}]}
{"smiles": "N#Cc1cccc2nc3cccc(Br)c3nc12", "values": [{"measurement": "MIC", "setting": "Staphylococcus aureus [2]", "result": "> 128", "unit": "µg/mL"}]}
